Assay results taken from ChEMBL document CHEMBL5724801, “EUbOPEN Chemogenomics Library - Multiplex” (2024).
Where “and” joins values, the source holds several entries; their conditions need not be identical. Equal entries are not always repeated.

Test system: HEK-293T
Assay: Multiplex assay against HEK293T
Assay type: toxicity, cell-based
Conditions: human
How it was run: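 Live cells were stained at seeding with Hoechst33342, BioTracker Green Microtubule Cytoskeleton Dye, MitoTracker Red and Annexin V Alexa Fluor 680. Following compound addition, they were imaged on a CQ1 microscope at 37°C and 5% CO2 and gated by CellPathfinder machine learning into Hoechst high-intensity objects or normal cells, with normal cells split into healthy, pyknosed or fragmented nuclei and pyknosed cells into mitotic or apoptotic. Tubulin, mitochondrial-mass and membrane-permeability phenotypes are per cents of healthy-nucleus cells.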

[1] = 12 h, 1 µM, compound concentration 1 uM
[2] = 12 h, 10 µM, compound concentration 10 uM
[3] = 24 h, 1 µM, compound concentration 1 uM
[4] = 24 h, 10 µM, compound concentration 10 uM
[5] = 48 h, 1 µM, compound concentration 1 uM
[6] = 48 h, 10 µM, compound concentration 10 uM

COc1ccc2c(c1OCc1ccccc1)C[C@@H](C(=O)O)N(C(=O)C(c1ccccc1)c1ccccc1)C2 [OLODANRIGAN]
Population Apoptotic (%) [1]: 39% and 43%
Population Fragmented Nuclei (%) [1]: 6% and 7%
Population Healthy Nuclei (%) [1]: 82% and 81%
Population Hoechst High Intensity Objects (%) [1]: 7%
Population Membrane Permeable-Phenotype (%) [1]: 0%
Population Mitochondria Different-Phenotype (%) [1]: 44% and 48%
Population Mitotic Cells (%) [1]: 60% and 56%
Population Normal (%) [1]: 92%
Population Pyknosed Nuclei (%) [1]: 11% and 10%
Population Tubulin-Different-Phenotype (%) [1]: 21% and 17%
Total Cell Count [1]: 419 and 409
Population Apoptotic (%) [2]: 45% and 44%
Population Fragmented Nuclei (%) [2]: 6% and 4%
Population Healthy Nuclei (%) [2]: 81% and 83%
Population Hoechst High Intensity Objects (%) [2]: 6% and 3%
Population Membrane Permeable-Phenotype (%) [2]: 0%
Population Mitochondria Different-Phenotype (%) [2]: 42% and 58%
Population Mitotic Cells (%) [2]: 54% and 55%
Population Normal (%) [2]: 93% and 96%
Population Pyknosed Nuclei (%) [2]: 12%
Population Tubulin-Different-Phenotype (%) [2]: 35% and 27%
Total Cell Count [2]: 389 and 368
Population Apoptotic (%) [3]: 46% and 19%
Population Fragmented Nuclei (%) [3]: 11% and 10%
Population Healthy Nuclei (%) [3]: 78% and 81%
Population Hoechst High Intensity Objects (%) [3]: 3% and 6%
Population Membrane Permeable-Phenotype (%) [3]: 0% and 1%
Population Mitochondria Different-Phenotype (%) [3]: 24% and 30%
Population Mitotic Cells (%) [3]: 53% and 80%
Population Normal (%) [3]: 96% and 93%
Population Pyknosed Nuclei (%) [3]: 10% and 8%
Population Tubulin-Different-Phenotype (%) [3]: 15% and 14%
Total Cell Count [3]: 614 and 521
Population Apoptotic (%) [4]: 40% and 43%
Population Fragmented Nuclei (%) [4]: 7% and 10%
Population Healthy Nuclei (%) [4]: 78% and 79%
Population Hoechst High Intensity Objects (%) [4]: 6%
Population Membrane Permeable-Phenotype (%) [4]: 0%
Population Mitochondria Different-Phenotype (%) [4]: 34% and 57%
Population Mitotic Cells (%) [4]: 59% and 56%
Population Normal (%) [4]: 93%
Population Pyknosed Nuclei (%) [4]: 13% and 9%
Population Tubulin-Different-Phenotype (%) [4]: 32% and 28%
Total Cell Count [4]: 456 and 414
Population Apoptotic (%) [5]: 26% and 22%
Population Fragmented Nuclei (%) [5]: 13% and 15%
Population Healthy Nuclei (%) [5]: 80% and 79%
Population Hoechst High Intensity Objects (%) [5]: 2%
Population Membrane Permeable-Phenotype (%) [5]: 0%
Population Mitochondria Different-Phenotype (%) [5]: 15% and 18%
Population Mitotic Cells (%) [5]: 73% and 77%
Population Normal (%) [5]: 97%
Population Pyknosed Nuclei (%) [5]: 5%
Population Tubulin-Different-Phenotype (%) [5]: 11% and 10%
Total Cell Count [5]: 1083 and 818
Population Apoptotic (%) [6]: 32% and 39%
Population Fragmented Nuclei (%) [6]: 12%
Population Healthy Nuclei (%) [6]: 78% and 80%
Population Hoechst High Intensity Objects (%) [6]: 5% and 6%
Population Membrane Permeable-Phenotype (%) [6]: 0%
Population Mitochondria Different-Phenotype (%) [6]: 22% and 32%
Population Mitotic Cells (%) [6]: 67% and 60%
Population Normal (%) [6]: 94% and 93%
Population Pyknosed Nuclei (%) [6]: 8% and 7%
Population Tubulin-Different-Phenotype (%) [6]: 15% and 18%
Total Cell Count [6]: 659 and 534

O=c1nc2[nH]c3ccccc3nc-2c(=O)[nH]1 [ALLOXAZINE]
Population Apoptotic (%) [1]: 27% and 44%
Population Fragmented Nuclei (%) [1]: 8% and 4%
Population Healthy Nuclei (%) [1]: 77% and 79%
Population Hoechst High Intensity Objects (%) [1]: 8% and 7%
Population Membrane Permeable-Phenotype (%) [1]: 0%
Population Mitochondria Different-Phenotype (%) [1]: 44% and 66%
Population Mitotic Cells (%) [1]: 72% and 55%
Population Normal (%) [1]: 91% and 92%
Population Pyknosed Nuclei (%) [1]: 13% and 15%
Population Tubulin-Different-Phenotype (%) [1]: 33% and 25%
Total Cell Count [1]: 377 and 345
Population Apoptotic (%) [2]: 40% and 60%
Population Fragmented Nuclei (%) [2]: 10% and 8%
Population Healthy Nuclei (%) [2]: 71% and 70%
Population Hoechst High Intensity Objects (%) [2]: 5% and 15%
Population Membrane Permeable-Phenotype (%) [2]: 0%
Population Mitochondria Different-Phenotype (%) [2]: 53% and 67%
Population Mitotic Cells (%) [2]: 59% and 40%
Population Normal (%) [2]: 94% and 84%
Population Pyknosed Nuclei (%) [2]: 18% and 20%
Population Tubulin-Different-Phenotype (%) [2]: 31% and 20%
Total Cell Count [2]: 362 and 323
Population Apoptotic (%) [3]: 22% and 33%
Population Fragmented Nuclei (%) [3]: 10% and 7%
Population Healthy Nuclei (%) [3]: 76% and 83%
Population Hoechst High Intensity Objects (%) [3]: 4% and 7%
Population Membrane Permeable-Phenotype (%) [3]: 0%
Population Mitochondria Different-Phenotype (%) [3]: 24% and 41%
Population Mitotic Cells (%) [3]: 77% and 66%
Population Normal (%) [3]: 95% and 92%
Population Pyknosed Nuclei (%) [3]: 12% and 8%
Population Tubulin-Different-Phenotype (%) [3]: 19% and 12%
Total Cell Count [3]: 504 and 391
Population Apoptotic (%) [4]: 27% and 50%
Population Fragmented Nuclei (%) [4]: 9%
Population Healthy Nuclei (%) [4]: 77% and 72%
Population Hoechst High Intensity Objects (%) [4]: 6% and 15%
Population Membrane Permeable-Phenotype (%) [4]: 0%
Population Mitochondria Different-Phenotype (%) [4]: 34% and 48%
Population Mitotic Cells (%) [4]: 72% and 50%
Population Normal (%) [4]: 93% and 84%
Population Pyknosed Nuclei (%) [4]: 12% and 17%
Population Tubulin-Different-Phenotype (%) [4]: 21% and 16%
Total Cell Count [4]: 491 and 371
Population Apoptotic (%) [5]: 32% and 27%
Population Fragmented Nuclei (%) [5]: 14% and 11%
Population Healthy Nuclei (%) [5]: 77% and 82%
Population Hoechst High Intensity Objects (%) [5]: 3% and 4%
Population Membrane Permeable-Phenotype (%) [5]: 1% and 0%
Population Mitochondria Different-Phenotype (%) [5]: 18% and 26%
Population Mitotic Cells (%) [5]: 67% and 72%
Population Normal (%) [5]: 96% and 95%
Population Pyknosed Nuclei (%) [5]: 8% and 6%
Population Tubulin-Different-Phenotype (%) [5]: 13% and 12%
Total Cell Count [5]: 773 and 636
Population Apoptotic (%) [6]: 29% and 48%
Population Fragmented Nuclei (%) [6]: 15% and 14%
Population Healthy Nuclei (%) [6]: 76% and 78%
Population Hoechst High Intensity Objects (%) [6]: 3% and 4%
Population Membrane Permeable-Phenotype (%) [6]: 0%
Population Mitochondria Different-Phenotype (%) [6]: 17% and 28%
Population Mitotic Cells (%) [6]: 70% and 51%
Population Normal (%) [6]: 96% and 95%
Population Pyknosed Nuclei (%) [6]: 7% and 6%
Population Tubulin-Different-Phenotype (%) [6]: 11% and 14%
Total Cell Count [6]: 700 and 531

CC(C)(c1ccc(O)cc1)c1ccc(O)cc1 [BISPHENOL A]
Population Apoptotic (%) [1]: 8.05% and 13.14%
Population Fragmented Nuclei (%) [1]: 5.16% and 3.01%
Population Hoechst High Intensity Objects (%) [1]: 0% and 0.6%
Population Membrane Permeable-Phenotype (%) [1]: 0% and 4.17%
Population Mitochondria Different-Phenotype (%) [1]: 34.18% and 33.33%
Population Mitotic Cells (%) [1]: 91.95% and 86.86%
Population Normal (%) [1]: 100% and 99.4%
Population Pyknosed Nuclei (%) [1]: 36.61% and 82.53%
Total Cell Count [1]: 407 and 167
Population Apoptotic (%) [2]: 10.57% and 14.78%
Population Fragmented Nuclei (%) [2]: 4.23% and 2.74%
Population Hoechst High Intensity Objects (%) [2]: 1.19% and 0.68%
Population Membrane Permeable-Phenotype (%) [2]: 0%
Population Mitochondria Different-Phenotype (%) [2]: 37.63% and 18.52%
Population Mitotic Cells (%) [2]: 89.43% and 85.22%
Population Normal (%) [2]: 98.81% and 99.32%
Population Pyknosed Nuclei (%) [2]: 37.16% and 78.77%
Total Cell Count [2]: 335 and 147
Population Apoptotic (%) [3]: 12.93% and 13.39%
Population Fragmented Nuclei (%) [3]: 1.95% and 0.56%
Population Healthy Nuclei (%) [3]: 77.52% and 28.89%
Population Hoechst High Intensity Objects (%) [3]: 0.18% and 0%
Population Membrane Permeable-Phenotype (%) [3]: 1.6% and 1.92%
Population Mitochondria Different-Phenotype (%) [3]: 13.7% and 15.38%
Population Mitotic Cells (%) [3]: 87.07% and 86.61%
Population Normal (%) [3]: 99.82% and 100%
Population Tubulin-Different-Phenotype (%) [3]: 9.82% and 13.46%
Population Apoptotic (%) [4]: 12.5% and 15.52%
Population Fragmented Nuclei (%) [4]: 2.67% and 1.71%
Population Healthy Nuclei (%) [4]: 74.28% and 32%
Population Hoechst High Intensity Objects (%) [4]: 0%
Population Membrane Permeable-Phenotype (%) [4]: 1.11% and 0%
Population Mitochondria Different-Phenotype (%) [4]: 19.11% and 16.07%
Population Mitotic Cells (%) [4]: 87.5% and 84.48%
Population Normal (%) [4]: 100%
Population Pyknosed Nuclei (%) [4]: 23.05% and 66.29%
Total Cell Count [4]: 486 and 175
Population Apoptotic (%) [5]: 8.33% and 18.95%
Population Fragmented Nuclei (%) [5]: 3.14% and 0%
Population Healthy Nuclei (%) [5]: 87.89% and 52.74%
Population Hoechst High Intensity Objects (%) [5]: 0.07% and 0.99%
Population Membrane Permeable-Phenotype (%) [5]: 5.87% and 1.89%
Population Mitotic Cells (%) [5]: 91.67% and 81.05%
Population Normal (%) [5]: 99.93% and 99.01%
Population Fragmented Nuclei (%) [6]: 3.13% and 2.41%
Population Healthy Nuclei (%) [6]: 86.33% and 68.67%
Population Hoechst High Intensity Objects (%) [6]: 0% and 2.35%
Population Membrane Permeable-Phenotype (%) [6]: 4.42% and 1.75%
Population Mitochondria Different-Phenotype (%) [6]: 9.82% and 14.62%
Population Mitotic Cells (%) [6]: 95.65% and 84.72%
Population Normal (%) [6]: 100% and 97.65%
Population Pyknosed Nuclei (%) [6]: 10.54% and 28.92%
